Cav3 T inh: Cav3.2 calcium influx blockers – cell-based, Fluo-4 calcium fluorescence, FDSS, MLSMR library, primary screen | Voltage-dependent T-type calcium channel subunit alpha-1H (Homo sapiens), O95180 | Cav3.2-expressing cells; hits give low values | B-score at 10 µM | 100,000 tested, 4% active | AID 449739, 2010;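 active = single-dose well whose peak fluorescence ratio is a statistical outlier from its plate by either plate-standardised score or position-corrected B-score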
CYP2C19 inh: blockers of cytochrome P450 2C19 activity – biochemical, luminescence, ADME assay, primary screen. 96,000 tested, 21% active. inhibition, % at 5 µM. CYP2C19 Supersomes, luciferin-H EGE luminescence, 30 min. P33261;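 active = CYP2C19 inhibition above a set limit at 5 µM in the primary screen, cut at about 50% in these data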;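 note: plate controls were negative control wells for no effect and 2.5 mM tranylcypromine positive control for full effect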
Target sequence (P33261 whole entry, looked up): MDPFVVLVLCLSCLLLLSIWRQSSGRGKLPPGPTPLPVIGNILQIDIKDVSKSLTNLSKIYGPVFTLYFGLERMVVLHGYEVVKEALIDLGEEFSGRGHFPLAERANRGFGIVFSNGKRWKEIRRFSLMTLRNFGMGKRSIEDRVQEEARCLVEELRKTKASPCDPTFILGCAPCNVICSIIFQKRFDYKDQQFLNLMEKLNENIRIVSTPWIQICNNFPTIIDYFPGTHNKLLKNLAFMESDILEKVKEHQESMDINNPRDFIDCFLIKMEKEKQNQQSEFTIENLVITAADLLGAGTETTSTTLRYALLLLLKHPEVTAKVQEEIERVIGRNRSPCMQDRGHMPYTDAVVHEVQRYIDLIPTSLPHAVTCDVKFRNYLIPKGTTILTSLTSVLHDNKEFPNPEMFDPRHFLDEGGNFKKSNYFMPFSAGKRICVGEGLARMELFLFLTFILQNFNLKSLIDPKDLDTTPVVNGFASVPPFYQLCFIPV
CYP2C19 activ: human CYP2C19 activators, primary screen, biochemical, luminescence. Cytochrome P450 2C19 (Homo sapiens), P33261. recombinant CYP2C19, luciferin-H EGE luminescence; hits give high values; 0 = fully inhibited enzyme, 1 = untreated enzyme. activation factor at 5 µM. 96,000 tested, under 10 active;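 active = activation factor of at least 2 at 5 µM in the primary screen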;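 note: 0 = wells with 2.5 mM tranylcypromine and 1 = vehicle-only wells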
CYP2C9 inhib: blockers of cytochrome P450 2C9 activity – biochemical, luminescence, ADME assay, primary screen; P11712; CYP2C9 Supersomes, luciferin-H conversion; inhibition, % at 5 µM; 96,000 tested, 20% active; AID 777, 2007;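 active = blocking of liver enzyme CYP2C9 beyond about 50% at 5 µM, limit read from the data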
HIV Rev-RRE inh: HIV-1 Rev-RRE binding inhibitors, primary screen, biochemical, FRET, protein-RNA interaction. P05866. Rev peptide-RRE RNA binding. inhibition, % at 8 µM. 97,000 tested, 0.79% active. AID 704, 2007;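 active = inhibition above the screen-wide mean plus 3 SD, cut at about 35% in these data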;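 note: 0% = median DMSO wells and 100% = median Neomycin B control wells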
Target sequence (P05866 whole entry, looked up): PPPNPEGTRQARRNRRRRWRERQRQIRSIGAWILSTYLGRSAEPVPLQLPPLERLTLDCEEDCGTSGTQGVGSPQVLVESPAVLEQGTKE
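Test system: labelled RRE RNA duplex and labelled Rev peptide. Times: 5 min compound–RNA preincubation, then 15 min with peptide, 25 °C. Doses: single-dose 8 µM. Measured by: FRET, excitation 480 nm, emission 540 nm donor and 671 nm acceptor. Measure: % inhibition of FRET ratio versus controls.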
CYP2C9 act: human CYP2C9 activators, primary screen, biochemical, luminescence. Cytochrome P450 2C9 (Homo sapiens), P11712. recombinant CYP2C9, luciferin-H conversion; hits give high values; factor 1 = untreated enzyme, 0 = blocked. activation factor at 5 µM. 96,000 tested, 1.4% active. AID 1024, 2008;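 active = activation factor of 2 or more for CYP2C9 at a 5 µM dose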;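 note: 0 = sulfaphenazole-blocked wells and 1 = vehicle-only wells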
Active calls of the source: *; · = no result shown; [ ] = another dose, or the depositor's remark. Shown are actives, neighbours in structure and some others; about 27% of the full set was active somewhere.

SMILES	Cav3 T inh	CYP2C19 inh	CYP2C19 activ	CYP2C9 inhib	HIV Rev-RRE inh	CYP2C9 act
Cc1ccc2cc(COC(=O)C3CCCO3)c(=O)[nH]c2c1 (stereo unspecified)	0.229	0.4	1	3.6	3.6	1
CCCCn1c(=O)n(Cc2cccc(F)c2)c(=O)c2c1ncn2Cc1ccco1	-4.34	11.4	0.9	11.0	12.0	0.9
Cc1n[nH]c(C)c1N1C(=O)c2cccc3c(N4CCCCCC4)ccc(c23)C1=O	-9.66*	83.0*	0.2	96.8*	134.1*[fluorescence artefact?]	0
Cc1ncc([N+](=O)[O-])n1CC(C)O (stereo unspecified)	0.42	5.0	0.9	31.4	6.2	0.7
Cc1c(NCc2cc(Cl)cc(Cl)c2O)c(=O)n(-c2ccccc2)n1C	-2.07	73.2*	0.3	85.4*	2.5	0.1
Cc1ccc(Cn2nnc3c(=O)[nH]c(C4CCN(S(=O)(=O)c5cc(C)ccc5C)CC4)nc32)cc1	-0.741	79.2*	0.2	97.2*	0.7	0
O=C(CSc1nnc(Cc2ccccc2)n1-c1ccc(Cl)cc1)N1CCOCC1	-0.766	7.7	0.9	0.8	6.7	1
CCOC(=O)c1ccc(NCc2ccc(N(C)C)cc2)cc1	-0.0359	54.1*	0.5	3.5	5.7	1
Cc1cccc(-n2nnnc2SCC(=O)NCCN2C(=O)CSC2=O)c1	0.0941	77.2*	0.2	-71.0	2.1	1.7
Cc1ccc2[nH]c3c(N4CCN(Cc5ccccc5)CC4)ncnc3c2c1	-3.91	77.5*	0.2	94.8*	10.8	0.1
COCC(=O)NC1CCN(CC(=O)Nc2ccc(OC)cc2[N+](=O)[O-])CC1	0.499	15.7	0.8	-19.7	0.5	1.2
O=C(Cc1c[nH]c2ccccc12)Nc1nccs1	-2.41	54.6*	0.5	20.7	6.2	0.8
Nc1c(C(=O)Nc2nc3ccccc3s2)sc2nc(-c3cccs3)ccc12	-2.73	-4.7	1	28.1	132.7*[fluorescence artefact?]	0.7
COc1ccc2[nH]c(=O)c(CNC3CCCCC3)cc2c1	-3.21	13.9	0.9	46.7	6.2	0.5
Cc1ccc(C(C(=O)NC2CCCCC2)N(CCC(C)C)C(=O)CNC(=O)c2ccco2)o1 (stereo unspecified)	-4.73*	52.8*	0.5	33.7	2.2	0.7
Cc1cccc2cc(C(c3nnnn3Cc3ccccc3)N3CCN(c4ccccc4)CC3)c(=O)[nH]c12 (stereo unspecified)	-4.01	34.1	0.7	50.4*	2.4	0.5
COc1ccccc1N1CCN(S(=O)(=O)c2cccc(F)c2)CC1	-0.281	96.5*	0	89.1*	7.0	0.1
CC(=O)C1=C(O)C(=O)N(c2ccc(S(N)(=O)=O)cc2)C1c1ccc([N+](=O)[O-])cc1 (stereo unspecified)	0.274	18.1	0.8	90.0*	4.6	0.1
O=S(=O)(c1cccc(C(F)(F)F)c1)N1CCC(c2cc(-c3cccc4ccccc34)n[nH]2)CC1	-0.0893	6.0	0.9	9.0	6.5	0.9
Nn1c(SCc2cccc3ccccc23)nnc1-c1ccco1	0.0883	35.6	0.6	-164.5	4.8	2.6*
O=C(Nc1ccccc1F)c1cc2nc(C(F)F)cc(C(F)F)n2n1	-0.843	·	·	·	3.0	·
Cc1ncc([N+](=O)[O-])n1CCOC(=O)c1ccc(Cl)cc1Cl	-0.456	50.9*	0.5	22.3	5.0	0.8
O=C(CCn1c(=O)[nH]c2ccccc2c1=O)Nc1ccccc1	0.664	52.9*	0.5	47.4	5.1	0.5
Cn1c(SCC(=O)Nc2ccc3nc(SCC(=O)N4CCCC4)sc3c2)nnc1-c1ccccc1	0.194	19.7	0.8	43.1	1.2	0.6
Cc1csc(NC(C)c2nc3cc(Cl)c(Cl)cc3n2CCCO)n1 (stereo unspecified)	-0.113	·	·	·	·	·
SMILES	Cav3 T inh	CYP2C19 inh	CYP2C19 activ	CYP2C9 inhib	HIV Rev-RRE inh	CYP2C9 act
CCOC(=O)N1CCN(C(=O)CCCn2c(=S)[nH]c3ccc(Br)cc3c2=O)CC1	2.37	73.2*	0.3	69.1*	2.4	0.3
Cc1cc(/C=N/n2cnnc2)c(C)n1-c1cccc(Cl)c1	·	99.4*	0	95.2*	5.6	0
O=C(Nc1ccn(Cc2ccccc2F)n1)c1ccc(COc2cccc(Br)c2)cc1	-7.33*	19.4	0.8	87.8*	9.1	0.1
CC(=O)C1=C(C)NC(SCC(=O)c2ccc(Cl)cc2)=C(C#N)C1c1ccco1 (stereo unspecified)	-4.53*	100.1*	0	97.2*	10.6	0
O=C1CC(SC(=Nc2ccccc2)Nc2ccccc2)C(=O)N1c1cccc2ccccc12 (stereo unspecified)	0.00215	10.2	0.9	16.7	6.2	0.8
Cc1cc(C)n2nc(C(=O)Nc3ccc(S(=O)(=O)N4CCCCC4)cc3)nc2n1	0.548	7.2	0.9	14.5	7.3	0.9
CCCC[C@@H]1CCCO[C@@](C(=O)NCc2cc(C)n(C)n2)(C(F)(F)F)C1	1.16	·	·	·	·	·
CCOc1ccc(N2CC(C(=O)Nc3ncccc3C)CC2=O)cc1 (stereo unspecified)	-0.539	-6.0	1.1	23.7	-0.6	0.8
O=C(CNC(=O)/C(=C\c1ccc(F)cc1)NC(=O)c1ccccc1)OCc1ccccc1	0.989	71.4*	0.3	34.3	2.4	0.7
Cc1c(O)c(CN2CCCC2)cc2c3c(c(=O)oc12)CCC3	1.14	35.5	0.6	51.9*	3.5	0.5
CCOC(=O)c1sc2nc(N3CCOCC3)c3c(c2c1N)CCCC3	0.0915	2.5	1	8.8	2.0	0.9
CN(c1cccc(NC(=O)CN(c2ccc(C34CC5CC(CC(C5)C3)C4)cc2)S(C)(=O)=O)c1)S(C)(=O)=O	-2.38	17.3	0.8	54.5*	-3.5	0.5
N#CC1=C(N)SC(N)=C(C#N)C1C1CC=CCC1 (stereo unspecified)	0.243	84.5*	0.2	48.5	6.5	0.5
O=C(Nc1cccc2c1CCCC2)c1cc([N+](=O)[O-])ccc1Cl	-0.0607	24.3	0.8	15.7	7.2	0.8
CCOc1ccc(OCc2ccc(C(=O)NCc3cccnc3)o2)cc1	-0.287	43.0	0.6	37.4	2.6	0.6
COc1ccc(NC(=O)CSc2nnc(CNC(=O)COc3ccc(Cl)cc3)o2)c(OC)c1	-0.997	36.8	0.6	10.7	4.2	0.9
CCN1CCc2c(C#N)c(NCc3ccccc3)nc(N(CC)CC)c2C1	-4.17*	17.0	0.8	45.4	15.4	0.5
CCCC(CCC(=O)Nc1ccc(S(N)(=O)=O)cc1)C(=O)O (stereo unspecified)	-0.084	-11.4	1.1	0.5	0.4	1
O=C(CCC(=O)OCC(=O)c1ccc(Cl)cc1Cl)Nc1cccc2cccnc12	-0.697	14.4	0.9	-6.3	3.5	1.1
CCOC(=O)N1C2=NC(C(=O)OC)=C(C(=O)OC)[C@@H]3N(Cc4ccccc4)c4ccccc4[C@]23C[C@H]1C(=O)OC	-0.127	·	·	·	·	·
O=C(NCc1ccccn1)Nc1cccc(Cl)c1	-0.283	41.6	0.6	6.0	·	0.9
